Data from ChEMBL document CHEMBL3286203, “Reactive oxygen species (ROS) inducible DNA cross-linking agents and their effect on cancer cells and normal lymphocytes” (J Med Chem, 2014).
Activity calls are given as the source filed them. The calls are words filed in the database; no cut-off is given here.

Key:
[1] = system: CLL; test: Induction of apoptosis in human CLL cells at 10 uM after 24 hrs by DCDFA assay in presence of NAC; type: functional, cell-based
[2] = system: CLL; test: Induction of ROS generation in human CLL cells at 10 uM after 24 hrs by DCDFA assay in presence of NAC; type: functional, cell-based
Outline: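 Primary CLL cells given compound (10 μM) with or without N-acetyl cysteine ([…]) for 24 h. Global ROS measured by DCFDA staining and flow histograms; n = 8 patient samples.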

[3] = Drug level in deuterated phosphate buffer treated with 40 mM N,N-Bis(2-chloroethyl)-4-(4,4,5,5-tetramethyl-1,3,2-dioxaborolan-2-yl)aniline after 24 hrs by 1H-NMR analysis; type: physicochemical
Outline: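 1H NMR of the boronate mustard (40 mM) held 24 h in deuterated potassium phosphate buffer (4.0 mM) with no H2O2. Solvent was 1.0 M deuterated potassium phosphate buffer/DMSO-d6/D2O = 2:450:48.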

[4] = 1-Octanol-PBS partition coefficient, log P of the compound; type: physicochemical

SMILES | Activity [1] | Activity [2] | Drug metabolism [3] | logP [4]
CC1(C)OB(c2ccc(N(CCCl)CCBr)cc2)OC1(C)C | inactive | inactive |  | 
CC1(C)OB(c2ccc(N(CCCl)CCCl)cc2)OC1(C)C |  |  | metabolite_detected | 2.8
